Most compounds without a hit are left out; they make up all but 2.2% or so of the library.
VIM-2 inhibitor – blocks Pseudomonas aeruginosa VIM-2 metallo-beta-lactamase | purified VIM-2, nitrocefin hydrolysis, epi-absorbance fluorescence | inhibition, % at 5.6 µM | 290,000 tested, 0.89% active;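 active means inhibition above the mean of all tested compounds plus 3 SD, cutoff set per screening run, cut at about 7.5% in these data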;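 further: red hydrolysis product quenches plate fluorescence so inhibitors raise well fluorescence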
IMP-1 inh – inhibitors of Pseudomonas aeruginosa IMP-1 metallo-beta-lactamase | purified IMP-1, nitrocefin hydrolysis, epi-absorbance fluorescence | inhibition, % at 5.6 µM | 290,000 tested, 0.45% active;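 active means inhibition above the mean plus 3 SD of all compounds in the same screening run, cut at about 4.5% in these data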
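Material – recombinant IMP-1 enzyme, purified · Amount – IMP-1 0.2 nM before substrate addition · Medium – HEPES buffer pH 7.1 with ZnSO4 and Brij 35 · Timing – 25 °C, 15 min preincubation, 25 min reaction · Measured by – plate fluorescence quenching by hydrolysis product, ex 480/em 530 nm · Read-out – percent enzyme inhibition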
eIF4H FP inh – inhibitors of RNA binding by human eIF4H | eIF4H fluorescence polarization binding assay | inhibition, % at 35 µM | 290,000 tested, 0.94% active | AID 2012;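 further: calls also rest on retests at 20 µM and on dose response follow-up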
PABP1 MLLE inh – inhibitors of microRNA-mediated deadenylation, human PABP1 MLLE binding. P11940. GST-MLLE / FITC-PAM2 fluorescence polarization. inhibition, % at 20 µM. 360,000 tested, 0.36% active. AID 588489; in the data active means inhibition above about 35%, passing the limit was not always enough
Target sequence (P11940 whole entry, looked up): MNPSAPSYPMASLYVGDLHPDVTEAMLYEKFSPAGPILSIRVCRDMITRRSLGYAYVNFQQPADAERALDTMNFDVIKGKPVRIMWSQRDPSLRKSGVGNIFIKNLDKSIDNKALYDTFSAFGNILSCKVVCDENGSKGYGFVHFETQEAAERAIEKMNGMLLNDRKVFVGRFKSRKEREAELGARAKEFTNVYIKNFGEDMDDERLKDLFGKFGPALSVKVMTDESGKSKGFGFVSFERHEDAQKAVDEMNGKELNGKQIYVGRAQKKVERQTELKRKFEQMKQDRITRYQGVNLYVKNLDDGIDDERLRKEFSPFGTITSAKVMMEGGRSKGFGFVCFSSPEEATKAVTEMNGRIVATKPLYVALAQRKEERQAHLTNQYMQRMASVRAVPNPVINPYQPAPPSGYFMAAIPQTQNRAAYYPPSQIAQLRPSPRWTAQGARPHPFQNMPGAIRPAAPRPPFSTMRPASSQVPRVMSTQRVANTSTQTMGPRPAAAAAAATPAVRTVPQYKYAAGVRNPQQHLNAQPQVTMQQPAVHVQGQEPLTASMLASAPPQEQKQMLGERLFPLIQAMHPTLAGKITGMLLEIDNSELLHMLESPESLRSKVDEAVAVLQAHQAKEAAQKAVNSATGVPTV
PABP FP inh – blocks human PABP binding to poly(A) RNA; P11940; fluorescence polarization; calls only at 35 µM; 290,000 tested, 1% active; AID 2014;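 further: calls also rest on retests at 20 µM and on dose response follow-up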
Hits are given with their value; n = inactive; u = inconclusive; x = no result shown; + = active, no number. Unless noted, how the calls were made is not given here.

SMILES | VIM-2 inhibitor | IMP-1 inh | eIF4H FP inh | PABP1 MLLE inh | PABP FP inh
Cc1nc(NCc2ccccn2)c2c3c(sc2n1)CCCC3 | n | n | n | n | n
Nc1cc(=O)nc2cn[nH]n12 | x | x | x | n | x
COc1ccc(OC)c(-c2c3cc(O)c(=O)cc-3oc3cc(O)c(O)cc23)c1 | n | 4.7 | u | n | n
O=c1[nH]cc(CCc2ccccc2)c(=O)[nH]1 | x | x | x | n | x
CC(C)(C)C(=O)Nc1c2c(nn1-c1ccc(F)cc1)CSC2 | n | n | n | 37 | n
COc1ccccc1N1CCN(C2CCCN(C(=O)c3cc(C(C)C)on3)C2)CC1 (stereo not drawn) | x | x | x | n | x
COc1ccc(CC(=O)Nc2ccccc2C(=O)N2CCCC2)cc1 | n | n | n | n | n
O=c1oc2ccccc2c2oc3cc(O)c(O)cc3c12 | n | n | 101 | n | +
Cc1c(Cl)cccc1NC(=O)CNc1ccccc1F | n | n | n | n | n
Nc1ccc2c(c1Cl)C(=O)c1ccc(N)c(Cl)c1C2=O | n | n | 109 | n | +
COc1ccc(Cn2nnnc2C(c2cc3ccc(OC)cc3[nH]c2=O)N2CCC(C)CC2)cc1 (stereo not drawn) | n | n | n | n | n
O=C(O)COc1ccc(Br)cc1/C=C1/SC(=O)N(CC(=O)N2CCCC2)C1=O | n | 43 | n | n | n
CCC(=O)c1ccc(OCC(O)CNCCc2ccc(Cl)cc2)cc1 (stereo not drawn) | n | n | n | n | n
CC1=CC(=C(C#N)C#N)C=C(C)N1Cc1ccccc1 | n | n | n | n | n
Cc1ccc(C(=O)NCCSC2CCCCC2)cc1S(=O)(=O)Nc1ccccc1 | n | n | n | n | n
O=C(COC(=O)c1ccc2ccccc2n1)Nc1ccccc1F | x | x | x | n | x
COc1ccc(S(=O)(=O)N2CCOCC2)cc1NC(=O)CN1C(=O)NC2(CCCC2)C1=O | x | x | x | n | x
COc1ccccc1Nc1c2c(nc3ccccc13)CCC2 | 9.4 | n | n | n | n
Cc1ccccc1NC(=O)CSc1[nH]c(=O)cc(C)c1C#N | n | n | 22 | n | +
COc1ccc2[nH]c(=O)c(CN(C3CCCCC3)C(c3nnnn3Cc3ccco3)C(C)C)cc2c1 (stereo not drawn) | n | n | 63 | n | +
O=C(Nc1ccc(Nc2ccncc2)cc1)c1ccc(Nc2ccnc3ccc([N+](=O)[O-])cc23)cc1[N+](=O)[O-] | n | 9.1 | n | n | n
N#CC(C#N)=C(N)CSc1cccc[n+]1[O-] | n | n | n | n | n
Cc1ccc2nc(SCC(=O)NCCCN3CCCC3=O)[nH]c2c1 | x | x | x | n | x
O=c1cc(CO)oc(CN2CCCC2)c1O | n | 8.3 | n | n | n
CC(C)C(NC(=O)c1cccs1)C(=O)NC1=NCCS1 (stereo not drawn) | n | n | n | 42 | n
SMILES | VIM-2 inhibitor | IMP-1 inh | eIF4H FP inh | PABP1 MLLE inh | PABP FP inh
COCCCN1C(=O)C(CC(=O)NC2CC2)CC(C(=O)N2CCOCC2)=C1C (stereo not drawn) | x | x | x | n | x
CCC(=O)Nc1sc2c(c1C(N)=O)CCN(Cc1ccccc1)C2 | n | n | n | n | +
O=c1oc2ccccc2c(N2CCOCC2)c1[N+](=O)[O-] | n | n | n | n | n
CCOc1ccccc1N(CC(=O)NCCSc1ccccn1)S(=O)(=O)c1ccc(C)cc1 | n | n | 86 | n | +
O=C(/C=C/c1ccc(-c2ccccc2[N+](=O)[O-])o1)c1ccco1 | n | n | n | 52 | n
CC(C)CC(=O)Nc1ccc(C(=O)COC(=O)CN2C(=O)NC3(CCCCC3C)C2=O)cc1 (stereo not drawn) | x | x | x | n | x
CCc1ccc(-c2nc(CSCC(=O)N3CCN(c4ccccn4)CC3)c(C)o2)cc1 | n | n | n | 39 | n
COc1ccc(N2CCN(Cc3nc4cc(Cl)ccc4c(=O)[nH]3)CC2)cc1 | n | n | n | n | n
Nc1ccc2oc(-c3ccccc3Cl)cc(=O)c2c1O | n | n | 90 | n | +
CC(=O)Nc1ccc(S(=O)(=O)Nc2nnc(CC(C)(C)C)s2)cc1 | n | n | n | 43 | n
O=c1[nH]c(Cc2ccc(F)cc2)nc2scc(-c3ccc(F)cc3)c12 | n | n | n | n | n
C1=C(c2cc3ccccc3cn2)CCCC1 | x | x | x | n | x
CCOC(=O)C1CCN(C2=NC(=O)/C(=C/c3ccc(Cl)cc3)S2)CC1 | n | 4.9 | n | n | n
CSc1c(C#N)c(N)nc2sc(C(=O)c3ccccc3)c(N)c12 | n | n | 85 | n | +
c1ccn2cc(-c3ccc4c(c3)OCO4)cc2c1 | n | n | 64 | n | n
Oc1ccc(Cl)cc1CNc1ccc(Br)cn1 | n | n | n | n | n
COc1ccc(-c2cc(C(F)(F)F)nc(-n3cncn3)n2)cc1 | 11 | n | n | n | n
CCOC(=O)c1ccc[n+](CC(=O)c2ccccc2)c1 | n | n | 59 | n | +
COc1ccc(C(=O)CN2CCN(S(=O)(=O)c3cccc([N+](=O)[O-])c3)CC2)cc1OC | n | n | n | 39 | n
CC1CCN(c2nc3ccc(C(=O)NCCCN4CCCCC4)cc3s2)CC1 | 10 | n | n | n | n
Cc1c(Cl)cccc1NC(=O)CNC(=O)c1ccccc1F | n | n | 2.4 | n | +
COc1cc(Br)cc(/C=N/N(CCO)C2=NS(=O)(=O)c3ccccc32)c1OC | n | n | n | n | n
c1cc(-c2ccoc2)n2ccnc2c1 | x | x | x | 47 | x
C=CCN(C(=O)CCc1ccccc1OC)c1nc(-c2ccc(S(C)(=O)=O)cc2)cs1 | n | 4.6 | n | n | n
c1ccc(-c2nnc3ccc(N4CCC5(CC4)OCCO5)nn23)cc1 | 8.7 | n | n | n | n
SMILES | VIM-2 inhibitor | IMP-1 inh | eIF4H FP inh | PABP1 MLLE inh | PABP FP inh
O=C(Nc1cccnc1)c1cccs1 | n | n | n | n | n
Cn1nnnc1SCc1nc2scc(-c3ccc(Cl)cc3)c2c(=O)[nH]1 | n | n | 59 | n | +
Cc1ccc(-c2nc(CSCC(=O)N3CCN(c4ccccn4)CC3)c(C)o2)cc1 | n | n | n | n | n
CC(C)(C)c1cc(NCCCn2ccnc2)n2ncc(-c3ccc(Cl)cc3)c2n1 | n | n | n | n | n
O=C(Nc1cccc(C(F)(F)F)c1)C(=O)N1CCCCC1 | n | n | n | n | n
Nc1c(C(=O)O)ccc2c1C(=O)c1ccccc1C2=O | n | n | n | n | n
Cc1ccc(O)c(Nc2nc(-c3ccccc3)nc3ccccc23)c1 | n | n | n | n | n
C=CCn1cc(/C=C/c2cc[n+](C)cc2)c2ccccc21 | 10 | 7.8 | u | n | u
Cc1nc2cc(NC(=O)C3COc4ccccc4O3)ccc2s1 (stereo not drawn) | n | n | n | n | +
C/C(=N\NC(=O)COc1cccc(Cl)c1)c1ccc2c(c1)OCCO2 | n | n | + | n | n
CCN1C(=O)[C@H]2[C@@H](c3ccc(SC4CCCCC4)cc3)N3CCCC[C@@]3(C(=O)OC)[C@H]2C1=O | x | x | x | n | x
COc1ccc(CNC(=O)Cn2ccc3cc(S(=O)(=O)N4CCCC4)ccc32)cc1OC | n | n | n | n | n
